CFTR F508del cor: CFTR F508del correction in bronchial cells; CFBE cells, YFP halide quenching; stimulated with forskolin plus potentiator P3; % fluorescence drop versus neutral controls; activity (quench increase), % at 7.58 µM; 350,000 compounds, 0.36% hits; AID 720511;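 active = mean added fluorescence quench of at least 8% versus neutral control, with both replicates also reaching 8%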;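 also: cells transiently co-express mutant CFTR-F508del with the halide-sensitive YFP; corrector assay measuring rescue of mutant channel to the surface after 24 h compound exposure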
dFosB activator: activators of mouse delta FosB homodimer; purified delta FosB, TAMRA-CDK5 oligo fluorescence polarization; percent of positive-control signal above neutral wells; activation, % at 25 µM; 340,000 compounds, 0.99% hits; AID 493131;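 active = mean activation above about 17%, with every replicate also reaching it, limit read from the data, passing the limit was not always enough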
Target sequence (P13346 whole entry, looked up): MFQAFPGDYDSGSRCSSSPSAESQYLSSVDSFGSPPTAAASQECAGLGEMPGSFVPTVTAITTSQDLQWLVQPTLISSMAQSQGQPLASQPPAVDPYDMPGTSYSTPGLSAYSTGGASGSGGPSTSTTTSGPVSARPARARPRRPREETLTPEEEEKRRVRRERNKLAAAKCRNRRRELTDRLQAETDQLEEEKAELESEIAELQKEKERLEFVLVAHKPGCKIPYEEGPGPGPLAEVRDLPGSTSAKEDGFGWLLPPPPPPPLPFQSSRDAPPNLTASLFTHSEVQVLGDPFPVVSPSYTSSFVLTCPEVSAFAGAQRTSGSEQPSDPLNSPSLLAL
FGF22 binding: shifts melting point of recombinant human FGF22; activity (Tm shift, normalised), % at 9.99 µM; recombinant FGF22 thermal shift, SYPRO orange fluorescence; percent of sucrose octasulfate shift, DMSO zero; 340,000 compounds, 1.5% hits; Q9HCT0; AID 651658;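 active = mean Tm shift, scaled 0 neutral to 100 positive control, at about 1.3% or above, every replicate too, limit read from the data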
S100A4 inh HTS: blocks human S100A4 binding to myosin IIA peptide; inhibition, % at 10.7 µM; P26447; S100A4/TAMRA-MyoIIA peptide fluorescence polarization; 360,000 compounds, 0.14% hits;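 active = mean inhibition of at least 70% across replicates, with every replicate also reaching that level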
Target sequence (P26447 whole entry, looked up): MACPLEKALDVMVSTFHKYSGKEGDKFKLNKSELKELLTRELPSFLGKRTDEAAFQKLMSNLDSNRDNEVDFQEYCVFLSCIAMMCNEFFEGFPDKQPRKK
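Material: S100A4 monomer protein | Medium: HEPES pH 7.2 with CaCl2, KCl, NaCl, DTT, Triton | Reagent: Labelled myosin peptide probe, 5 nM | Doses: One dose per compound | Times: 5 min incubation before reading | Benchmarks: Neutral control DMSO, positive control TFP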
The depositor's hits bear a star; . = no result shown. Only some compounds are listed: those with a hit (about 2.2% of all), similar ones and a draw of the others.

SMILES	CFTR F508del cor	dFosB activator	FGF22 binding	S100A4 inh HTS
Cc1ccc(S(=O)(=O)N2CCCC2CNC(=O)C(=O)NCc2ccc3c(c2)OCO3)cc1 (configuration not stated)	-3.9	.	43.0*	1.4
Cc1ccccc1-n1c(N)c(C(=O)Nc2ccc(F)cc2)sc1=S	0.5	-12.3	0.6	-0.9
O=C(CSc1nnc(SCc2ccccc2)s1)N/N=C/c1c[nH]c2ccccc12	-0.5	-13.8	0.1	9.8
COc1cc2ccc3c(CCN(C)C)cc(OC)c(OC)c3c2cc1OC	2.1	-1.8	-0.2	0.9
CCCNC(=O)N1CC2(CN(C(=O)Nc3cccc(F)c3)C2)c2c(n(C)c3cc(OC)ccc23)[C@H]1CO	-1.5	.	-0.2	3.0
Cc1cc(C(=O)Nc2cccc3c2O[C@H](CN(C)S(C)(=O)=O)[C@@H](C)CN([C@@H](C)CO)C3=O)n(C)n1	-2.6	.	0.1	33.2
C#CCOCCOCCOCCNc1nc(N2CCOCC2)nc(N2CCN(C(=O)[C@H](CCCN=C(N)N)n3cc(C(N)[C@@H](C)CC)nn3)CC2)n1 (some centres not stated)	-2.6	-0.2	15.3*	-0.4
Cc1noc(C)c1NC(=O)Nc1ccc2c(c1)CC(=O)N([C@H](C)CO)C[C@H](C)[C@@H](CN(C)S(=O)(=O)c1ccc(F)cc1)O2	-3.5	.	0.3	8.6
COc1ccc(Cc2nnc(NC(=O)Nc3ccccc3F)s2)cc1	1.4	2.8	0.1	1.0
CN(C)C(=O)C[C@@H]1C[C@H]2c3cc(NC(=O)NC4CCCC4)ccc3O[C@H]2[C@@H](CO)O1	2.0	.	-0.5	-1.7
c1cnc2ncc3sccc3c2c1	1.2	-5.3	43.2*	32.2
CCOC(=O)c1ccc(Nc2sc(C(=O)c3cccc([N+](=O)[O-])c3)c(N)c2C#N)cc1	11.6*	8.0	-0.1	-13.4
O=C(C[C@@H]1CC[C@H]2[C@@H](COC[C@H](O)CN2CC2CCCCC2)O1)NCc1ccc(Cl)cc1	0.3	.	0.0	1.5
CCOC(=O)N(C)C[C@H]1OCc2ccccc2-c2c(n(C)c3ccccc23)C(=O)N([C@@H](C)CO)C[C@H]1C	1.3	.	-0.1	6.3
O=C(Nc1ccc(N2CCCC2)cc1)c1ccc(Br)o1	.	40.0*	.	.
Cc1ncc(CO)c(/C=N/NC(=O)c2ccc(O)cc2)c1O	.	-1.4	.	.
CN(C)CC/C=C1/c2ccccc2COc2ccc(CC(=O)O)cc21	-0.9	2.8	0.0	165.7*
COc1ccccc1S(=O)(=O)N[C@H]1CC[C@H](CC(=O)N2CCN(C)CC2)O[C@@H]1CO	2.5	.	-0.4	128.0*
Cc1ccc(NC(=O)c2cc(S(=O)(=O)N3CCc4ccccc43)cn2C)cc1C	2.8	-7.0	0.2	1.9
COCC(=O)OCC(=O)N1N=C(c2ccc(Cl)cc2)CC1c1ccco1 (configuration not stated)	1.6	-10.1	44.0*	-2.1
Cc1cc(C)c[n+](-c2nc3ccccc3nc2[N-]S(=O)(=O)c2ccc(Br)s2)c1	-1.4	-9.0	44.0*	1.6
COCC(=O)Nc1ccc2c(c1)C(=O)N(C)C[C@H](OC)[C@@H](C)CN(CCC(F)(F)F)[C@H](C)CO2	0.2	.	-0.4	-11.8
CCOc1ccc(/C=C2/SC(=S)N(CCC(=O)Nc3ccc(C(=O)O)cc3)C2=O)cc1	-1.4	47.9*	-0.2	1.2
O=C(NCC[C@H]1CC[C@H](NS(=O)(=O)c2ccccc2)[C@@H](CO)O1)c1cc(Cl)cc(Cl)c1	0.3	.	-0.7	75.8*
C/C(=N\NC(=O)c1cccnc1)c1cc2ccccc2o1	2.8	-12.9	43.1*	7.0
SMILES	CFTR F508del cor	dFosB activator	FGF22 binding	S100A4 inh HTS
CC(C)C#Cc1ccc([C@@H]2[C@@H](CO)N3C(=O)CN(S(=O)(=O)c4ccccc4)C[C@@H]23)cc1	12.3*	.	-0.6	3.1
CC(=O)Nc1nc(-c2ccc([N+](=O)[O-])cc2)cs1	-1.1	2.3	0.2	4.0
CCCc1cn(CC[C@@H]2CC[C@H](NS(=O)(=O)c3ccccc3Cl)[C@@H](CO)O2)nn1	-0.5	.	-0.3	96.7*
C[C@H]1CN([C@@H](C)CO)C(=O)c2cccc(NC(=O)c3cnccn3)c2O[C@@H]1CN(C)S(=O)(=O)c1ccccc1	-0.6	.	.	.
O=c1c2ccccc2oc2ccccc12	2.0	.	-0.1	-2.8
O=C(CSc1nc2ccccc2n1Cc1ccc(Cl)cc1)N/N=C/c1ccccc1C(=O)O	-1.7	-20.0	0.3	-7.0

From PubChem BioAssay
